# Source: ChEMBL document CHEMBL1139931, “Synthesis and structure-activity relationships of novel pyrimido[1,2-b]indazoles as potential anticancer agents against A-549 cell lines” (2007)
# Test system: A549
# Experiment: Anticancer activity against human A549 cells at 1 nM after 12 hrs
# Assay type: functional
# Settings: A549, 12 h
# How it was run: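 A-549 cells seeded at 10,000 cells/well in 96-well plates, recovered overnight in 5% CO2, then exposed 12 h to compound at 1 nM/ml (in 1% DMSO in PBS). MTT added from a 5 mg/ml PBS stock, 5 h at 37 °C, medium removed, formazan dissolved in DMSO for 5 min at 37 °C. Growth inhibition read at 550 nm; duplicate runs.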
row,SMILES,inhibition at 0.001 µM [%]
1,Cc1cc(=O)n2nc3c(C#N)c(C(F)(F)F)cc(-c4ccccc4)c3c2[nH]1,0.44
2,Cc1cc(-c2ccccc2)nc2c3c(C(F)(F)F)cc(-c4ccccc4)c(C#N)c3nn12,13.3
3,Cc1cc(C)n2nc3c(C#N)c(-c4ccccc4)cc(C(F)(F)F)c3c2n1,3.74
4,N#Cc1c(C(F)(F)F)cc(-c2ccccc2)c2c1nn1c(-c3ccccc3)cc(-c3ccccc3)nc21,5.96
5,Cc1ccc(-c2cc(C(F)(F)F)n3nc4c(C#N)c(C(F)(F)F)cc(-c5ccccc5)c4c3n2)cc1,6.77
6,N#Cc1c(C(F)(F)F)cc(-c2ccccc2)c2c1nn1c(C(F)(F)F)cc(C(F)(F)F)nc21,10.2
7,CCOC(=O)c1cnc2c3c(-c4ccccc4)cc(C(F)(F)F)c(C#N)c3nn2c1N,11
8,N#Cc1c(-c2ccccc2)cc(C(F)(F)F)c2c1nn1c(C(F)(F)F)cc(C(F)(F)F)nc21,4.54
9,Cc1cc(-c2ccccc2)n2nc3c(C#N)c(C(F)(F)F)cc(-c4ccccc4)c3c2n1,4.8
10,N#Cc1c(-c2ccccc2)cc(C(F)(F)F)c2c1nn1c(C(F)(F)F)cc(-c3ccccc3)nc21,16.2
11,N#Cc1c(C(F)(F)F)cc(-c2ccccc2)c2c1nn1c(C(F)(F)F)cc(-c3ccccc3)nc21,8.9
12,CCOC(=O)c1cnc2c3c(-c4ccccc4)cc(C(F)(F)F)c(C#N)c3nn2c1O,8.24
13,CCOC(=O)c1cnc2c3c(C(F)(F)F)cc(-c4ccccc4)c(C#N)c3nn2c1N,10.7
14,Cc1cc(C(F)(F)F)n2nc3c(C#N)c(C(F)(F)F)cc(-c4ccccc4)c3c2n1,6.44
15,COc1cc([C@@H]2c3cc4c(cc3[C@@H](O[C@@H]3O[C@@H]5CO[C@@H](C)O[C@H]5[C@H](O)[C@H]3O)[C@H]3COC(=O)[C@H]23)OCO4)cc(OC)c1O [ETOPOSIDE],1.15
